According to ChEMBL document CHEMBL1150426, “New C5-alkylated indolobenzazepinones acting as inhibitors of tubulin polymerization: cytotoxic and antitumor activities” (J Med Chem, 2008):

Legend:
KB = assay: Cytotoxicity against human KB cells after 72 hrs; type: functional, cell-based
Outline: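 KB cells in EMEM (4.5 g/L glucose, 10% FCS, 1% glutamine) seeded 5 × 10³/well, dosed after 24 h with compound in DMSO (<0.1%). 72 h exposure, then resazurin 2 h; fluorescence ex 560/em 590 nm. IC50 = 50% fluorescence decrease versus untreated; triplicate.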

[1] = Inhibition of sheep brain tubulin polymerization; parameters: species or system Ovis aries
Outline: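 Sheep brain tubulin (about 2–3 mg/mL), purified by two assembly–disassembly cycles, in 0.1 M MES, 0.5 mM MgCl₂, 1 mM EGTA, 1 mM GTP, pH 6.6. Assembly followed by turbidity at 350 nm, 37 °C.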

[2] = Antitumor activity against human U87 tumor transplanted in chick chorio-allantoic membrane assessed as reduction of tumor volume at 100 uM after 4 days; type: functional, U-87MG ATCC; parameters: scale not given: the % may be the effect or the level left
Outline: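 On embryonic day 10, 5 × 10⁶ U87 glioma cells were placed on the chick CAM. On day 2 of tumor growth, size-matched tumors were split into groups. From day 3 to day 6, 20 µL of compound at 100 µM was applied locally once daily, and controls got solvent. Volume was calculated as V = 4/3πr³ with r = 1/2√(length × width), using six tumors per group.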

MDA-MB-435 = assay: Antiproliferative activity against human MDA-MB-435 cells after 72 hrs; type: functional, cell-based; conditions: MDA-MB-435, 72 h
Outline: (§1)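 Cells were seeded at 5 × 10³ per well and cultured for 24 h. Test compound in DMSO (under 0.1%) was then added for 72 h. Resazurin was added for 2 h, and fluorescence was read at ex 560 nm / em 590 nm. IC50 was taken as the concentration giving a 50% fall in fluorescence versus untreated cells. Runs were done in triplicate.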

B16-F10 = assay: Antiproliferative activity against mouse B16F10 cells after 72 hrs; type: functional, cell-based; conditions: B16-F10, 72 h; outline: as §1
A549 = assay: Antiproliferative activity against human A549 cells after 72 hrs; type: functional, cell-based; conditions: A549, 72 h; outline: as §1
MDA-MB-231 = assay: Antiproliferative activity against human MDA-MB-231 cells after 72 hrs; type: functional, cell-based; conditions: MDA-MB-231, 72 h; outline: as §1
HCT-116 = assay: Antiproliferative activity against human HCT116 cells after 72 hrs; type: functional, cell-based; conditions: HCT-116, 72 h; outline: as §1

Row | SMILES | IC50 (KB) | IC50 [1] | Activity [2] | IC50 (MDA-MB-435) | IC50 (B16-F10) | IC50 (A549) | IC50 (MDA-MB-231) | IC50 (HCT-116)
1 | CC1c2ccccc2-c2c(n(C)c3ccccc23)C(=O)N1C (stereo not drawn) | 28000 nM | – | – | – | – | – | – | –
2 | CC(C)C1NC(=O)c2[nH]c3ccccc3c2-c2ccccc21 (racemic) | 280 nM | 1700 nM | – | – | – | – | – | –
3 | CCC1NC(=O)c2[nH]c3ccc(F)cc3c2-c2ccccc21 (racemic) | 500 nM | 3600 nM | – | – | – | – | – | –
4 | COc1cc2c(c(OC)c1OC)-c1ccc(O)cc1[C@@H](NC(C)=O)CC2 [N-ACETYLCOLCHINOL] | 75 nM | 3000 nM | 42% | 140 nM | 72 nM | 250 nM | 700 nM | 100 nM
